The record followed here is ChEMBL document CHEMBL4725241, “Discovery of BMS-986235/LAR-1219: A Potent Formyl Peptide Receptor 2 (FPR2) Selective Agonist for the Prevention of Heart Failure” (J Med Chem, 2020).

Calls of active or inactive are those of the source. No cut-off for these calls is given here.

Data set [1] can be described thus: In vivo […] in mouse assessed as reduction in LPS-induced neutrophil infiltration in BALF cells at 1 mg/kg, po relative to control. The format is functional. Put shortly: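 Mice were given LPS and dosed orally at 1 mg/kg. Neutrophils in BALF were counted, and percent inhibition was calculated.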
Data set [2] can be described thus: Half life in Crl:CD(SD) rat at 1 mg/kg, po by LC-MS/MS analysis. The format is ADME, organism-based. The settings on record: in vivo. The procedure, abridged:
(§1)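 Male animals dosed orally with a suspension in 0.5% MC. Blood was taken into EDTA 2K capillaries and plasma was stored frozen. Plasma was mixed with methanol/acetonitrile (1:1) plus internal standard, centrifuged, and drug was measured by LC-MS/MS. AUC0-inf was obtained by the trapezoidal rule, extrapolated with kel from the terminal phase. t1/2 = ln2/kel.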

Data set [3] can be described thus: Clearance in rat liver microsome at 0.1 umol/l and measured for 60 mins by LC-MS/MS analysis. The class given is ADME. The settings on record: microsomes, 1 h, 0.1 µM, dose 0.1 µmol/L. The procedure, abridged: (§2)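 Liver microsomes (1 mg protein/mL final) with an NADPH regenerating system were preincubated 5 min at 37°C, then given 0.1 µmol/L compound. Samples were taken at 0-60 min, quenched in methanol/acetonitrile with internal standard, and analysed by LC-MS/MS. Runs were in triplicate. kel came from 5-30 min points. CLint = kel/protein concentration (mL/min/mg protein).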

Data set [4] in a line: Volume of distribution at steady state in Beagle dog at 1 mg/kg, iv by LC-MS/MS analysis. The class given is ADME, organism-based, Canis lupus familiaris. The conditions noted are these: in vivo, read-out: Vdss. The procedure, abridged:
(§3)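 Male animals received intravenous solution in DMSO/PEG400/saline (5/47.5/47.5). EDTA plasma was extracted with methanol/acetonitrile (1:1) plus internal standard and quantified by LC-MS/MS. AUC0-inf was calculated by the trapezoidal rule with terminal-phase kel extrapolation.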

In data set [5] the target is T1, fMet-Leu-Phe receptor (Homo sapiens, UniProt P21462).
T1 sequence (P21462 whole entry): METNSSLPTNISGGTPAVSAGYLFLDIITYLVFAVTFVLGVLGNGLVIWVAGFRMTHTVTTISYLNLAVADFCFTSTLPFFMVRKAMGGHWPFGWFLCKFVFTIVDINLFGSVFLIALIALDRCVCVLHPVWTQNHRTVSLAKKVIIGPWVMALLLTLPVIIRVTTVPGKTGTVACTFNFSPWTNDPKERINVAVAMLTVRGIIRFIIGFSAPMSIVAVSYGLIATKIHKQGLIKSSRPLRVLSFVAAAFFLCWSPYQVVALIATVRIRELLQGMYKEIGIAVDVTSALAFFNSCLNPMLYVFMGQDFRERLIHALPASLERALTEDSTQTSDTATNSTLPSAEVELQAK
Briefly: Agonist activity at human FPR1 expressed in CHO cells assessed as reduction cAMP accumulation incubated for 1 hr by TR-FRET assay. The format is functional, cell-based. The procedure, abridged:
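CHO cells overexpressing the receptor were used, 2,000 hFPR2 or 4,000 hFPR1 cells/well. Cells were incubated 30 min at room temperature with compound (1.7 nM-100 µM, 1% DMSO), IBMX 200 µM and forskolin (5 µM for FPR2, 10 µM for FPR1) in DPBS/0.1% BSA. cAMP was read by HTRF after 1 h lysis against a standard curve. Data were fitted to a 4-parameter logistic, average of ≥2 occasions.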

Data set [6] is described as follows: Cmax in cynomolgus monkey at 3 mg/kg, po by LC-MS/MS analysis. The conditions noted are these: in vivo. The class given is ADME, organism-based, Macaca fascicularis. Also on record: route oral, dose 3 mg/kg. Put shortly:
as §1

Data set [7] has as its target T2, Formyl peptide receptor 2 (Mus musculus, UniProt O88536).
T2 sequence (O88536 whole entry): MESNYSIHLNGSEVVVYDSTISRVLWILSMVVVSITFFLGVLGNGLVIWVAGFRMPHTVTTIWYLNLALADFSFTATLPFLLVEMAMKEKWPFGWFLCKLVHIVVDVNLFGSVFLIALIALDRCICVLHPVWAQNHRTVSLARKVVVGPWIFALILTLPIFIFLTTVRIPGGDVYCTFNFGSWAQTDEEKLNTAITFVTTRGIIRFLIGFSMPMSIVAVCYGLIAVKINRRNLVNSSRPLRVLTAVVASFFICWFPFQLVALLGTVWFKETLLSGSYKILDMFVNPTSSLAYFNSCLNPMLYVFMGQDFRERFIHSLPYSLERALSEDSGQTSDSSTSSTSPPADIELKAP
Briefly: Agonist activity at mouse FPR2 expressed in HEK 293 cells co-expressing Galpha15 measured every 1.5 sec for 80 sec by Fluo-4 NW staining based scanning fluorometric method. The format is cell-based, HEK293. Put shortly: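 HEK293 cells were transiently co-transfected with FPR plus Gα15 (Lipofectamine 2000), then reseeded after 24 h on poly-D-lysine plates and grown one more day. Cells were loaded with Fluo-4 NW for 45 min at 37°C. Compound was added and fluorescence (ex 485/em 525 nm) read for 80 s at 1.5 s intervals. Response = maximal peak minus basal.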

Data set [8] can be described thus: Oral bioavailability in Beagle dog at 1 mg/kg by LC-MS/MS analysis. The class given is ADME, organism-based, Canis lupus familiaris. The conditions noted are these: in vivo.
Data set [9] in a line: Half life in Beagle dog at 1 mg/kg, po by LC-MS/MS analysis. The class given is ADME, organism-based, Canis lupus familiaris. The settings on record: in vivo. The procedure, abridged:
as §1

Data set [10] is described as follows: Total clearance in Beagle dog at 1 mg/kg, iv by LC-MS/MS analysis. The settings on record: in vivo. The format is ADME, organism-based, Canis lupus familiaris. Put shortly: as §3
A short description of data set [11]: Half life in BALB/cCrSlc mouse at 1 mg/kg, po by LC-MS/MS analysis. The class given is ADME, organism-based. The conditions noted are these: in vivo. The procedure, abridged:
as §1

The test system of data set [12] is Mus musculus. Briefly: Cardioprotective activity in C57BL/6 mouse model of LAD coronary artery ligation-induced myocardial infarction assessed as reduction in LV chamber area at 0.3 mg/kg, po and measured after 28 days. The class given is functional, organism-based. The settings on record: time 28.0 day. The procedure, abridged: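 Male C57BL/6 mice (10-12 weeks) underwent permanent LAD ligation under ketamine/xylazine, with shams having an untightened suture. Compound (0.3 mg/kg/d) or vehicle was given by oral gavage once daily (5 mL/kg) from post-MI day 4 for 24 days. Endpoints were taken at 28 days post-MI; scar length was quantified from LV cross sections.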

The target of data set [13] is Cytochrome P450 3A4 (Homo sapiens, UniProt P08684). Briefly: Inhibition of recombinant human CYP3A4. The class given is ADME.
Sequence of Cytochrome P450 3A4 (P08684 whole entry): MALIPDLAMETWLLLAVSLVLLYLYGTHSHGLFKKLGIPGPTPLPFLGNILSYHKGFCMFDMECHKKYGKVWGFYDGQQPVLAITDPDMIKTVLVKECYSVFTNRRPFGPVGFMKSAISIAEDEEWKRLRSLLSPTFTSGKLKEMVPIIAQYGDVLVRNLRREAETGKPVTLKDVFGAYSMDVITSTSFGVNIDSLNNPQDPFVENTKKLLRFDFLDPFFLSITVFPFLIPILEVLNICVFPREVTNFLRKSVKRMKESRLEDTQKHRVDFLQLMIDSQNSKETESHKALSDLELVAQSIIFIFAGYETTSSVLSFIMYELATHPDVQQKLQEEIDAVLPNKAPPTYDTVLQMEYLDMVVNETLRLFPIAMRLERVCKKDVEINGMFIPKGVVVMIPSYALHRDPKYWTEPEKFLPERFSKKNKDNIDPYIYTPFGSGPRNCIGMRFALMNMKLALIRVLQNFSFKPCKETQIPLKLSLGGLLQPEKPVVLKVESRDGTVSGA
Data set [14] can be described thus: Volume of distribution at steady state in Crl:CD1(ICR) mouse at 0.5 mg/kg, iv by LC-MS/MS analysis. The class given is ADME, organism-based. The settings on record: in vivo, read-out: Vdss. The procedure, abridged:
as §3

The nature of data set [15]: Volume of distribution at steady state in cynomolgus monkey at 1 mg/kg, iv by LC-MS/MS analysis. The class given is ADME, organism-based, Macaca fascicularis. The conditions noted are these: in vivo, read-out: Vdss. The procedure, abridged: as §3
Data set [16] can be described thus: Oral bioavailability in BALB/cCrSlc mouse at 1 mg/kg by LC-MS/MS analysis. The format is ADME, organism-based. The conditions noted are these: in vivo. The procedure, abridged:
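Oral bioavailability = (AUC0-inf,po/dose po)/(AUC0-inf,iv/dose iv) × 100. Oral dosing used a 0.5% MC suspension. IV dosing used a DMSO/PEG400/saline (5/47.5/47.5) solution, with CD1(ICR) mice for the iv arm. Plasma drug levels were measured by LC-MS/MS after methanol/acetonitrile extraction with internal standard.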

A short description of data set [17]: Clearance in human liver microsome at 0.1 umol/l and measured for 60 mins by LC-MS/MS analysis. The class given is ADME. The settings on record: microsomes, 1 h, 0.1 µM, dose 0.1 µmol/L. Put shortly:
as §2

Data set [18] is described as follows: AUC (0 to infinity) in Beagle dog at 1 mg/kg, po by LC-MS/MS analysis. The format is ADME, organism-based, Canis lupus familiaris. The settings on record: in vivo. Further details: route oral, time infinity, dose 1 mg/kg. The procedure, abridged:
as §1

The nature of data set [19]: Total clearance in cynomolgus monkey at 1 mg/kg, iv by LC-MS/MS analysis. The settings on record: in vivo. The class given is ADME, organism-based, Macaca fascicularis. Put shortly:
as §3

Regarding `COc1cc(F)c([C@@H]2CNC(=O)[C@H]2NC(=O)Nc2ccccc2)c(F)c1` [BMS-986235], the inhibition in vivo at 1 mg/kg in [1] worked out at 88%. The figures for the half-life in data set [2], in data set [9] and in data set [11] were 3.8 h, 2.5 h and 0.68 h, respectively. Besides, the CLH in data set [3] stood at 21 µL/min/mg; in data set [17], 3.3 µL/min/mg. The Vd in data set [4] was 0.98 L/kg; in data set [14], 3.5 L/kg; in data set [15] it was 1.2 L/kg. In addition, the EC50 in data set [5] was 400 nM; in data set [7] it was 3.4 nM. In [6], this compound showed a Cmax of 800 nM. Moreover, the bioavailability in [8] stood at 50%; in [16], 24%. The clearance turned out to be 6.6 mL/min/kg in data set [10] and 12 mL/min/kg in data set [19]. Further, the outcome in [12] was Active. The IC50 in [13] was above 20000 nM. For the same compound, the AUC(0-inf) in data set [18] came out at 5.7 µM·h.
